From ChEMBL document CHEMBL3785009, “Oxadiazole-Based Cell Permeable Macrocyclic Transition State Inhibitors of Norovirus 3CL Protease” (J Med Chem, 2016)

How the values were obtained:
[1] = Inhibition of Norovirus 3C-like protease using Edans-DFHLQGP-Dabcyl fluorogenic substrate after 30 mins as substrate by FRET assay
Method in brief: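 FRET assay with the fluorogenic substrate derived from NV polyprotein cleavage sites. Compounds tested up to 100 μM. IC50 from at least two independent experiments.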

[2] = Cytotoxicity against human HG23 cells by CytoTox96 nonradioactive cytotoxicity assay; type: functional
Method in brief: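 HG23 cells (Huh-7 cells harbouring NV replicon) exposed to compound in serial dilution up to 100 µM; cytotoxicity read with a nonradioactive cytotoxicity kit; CC50 taken as concentration giving 50% cytotoxicity; at least two independent experiments.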

[3] = Antiviral activity against Murine norovirus1 infected in […] cells assessed as inhibition of virus induced cytopathic effect after 48 hrs by CytoTox96 nonradioactive cytotoxicity assay; conditions: Murine norovirus 1, 48 h
Norovirus = experiment: Antiviral activity against Norovirus infected in human HG23 cells assessed as reduction in RNA levels after 48 hrs by RT-PCR; type: functional, cell-based; conditions: for EC50 / EC90: HG23, 48 h
Method in brief: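 HG23 cells are Huh-7 cells carrying the NV replicon. Cells were seeded 1 day before treatment with compound (1.0–100 μM) for 48 h. Total RNA was extracted and norovirus and β-actin RNA measured by qRT-PCR. EC50/EC90 derived from % RNA reduction versus mock after β-actin normalization. At least two independent experiments; mean and standard deviation reported.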

Row | Structure (SMILES) | IC50 [1] [µM] | CC50 [2] [µM] | EC50 [3] [µM] | EC50 (Norovirus) [µM] | EC90 (Norovirus) [µM] | Activity (Norovirus)
1 | CC(C)(C)OC(=O)N[C@H]1CCC2=NN=C(CCNC(=O)CC[C@@H](C=O)NC(=O)[C@H](CC3CCCCC3)NC1=O)O2 | 14.5 | > 100 | 19.9 | 5.1 | 38.2 | –
2 | CC(C)C[C@@H]1NC(=O)[C@@H](NC(=O)OC(C)(C)C)CCC2=NN=C(CCNC(=O)CC[C@@H](C=O)NC1=O)O2 | 15.3 | > 100 | 9.8 | 2.5 | 23.4 | –
3 | CC(C)C[C@@H]1NC(=O)[C@@H](NC(=O)OC(C)(C)C)CCC2=NN=C(CNC(=O)CC[C@@H](C=O)NC1=O)O2 | 34.3 | > 100 | > 100 | 18.1 | 72.7 | –
4 | CC(C)(C)OC(=O)N[C@H]1CCC2=NN=C(CCCNC(=O)CC[C@@H](C=O)NC(=O)[C@H](CC3CCCCC3)NC1=O)O2 | 45.1 | > 100 | > 100 | 9.4 | 73.3 | –
5 | CC(C)C[C@@H]1NC(=O)[C@@H](NC(=O)OC(C)(C)C)CCC2=NN=C(CCCNC(=O)CC[C@@H](C=O)NC1=O)O2 | 21.3 | > 100 | 11.1 | 5.9 | 30.5 | –
6 | CC(C)(C)OC(=O)N[C@H]1CCC2=NN=C(CCCCNC(=O)CC[C@@H](C=O)NC(=O)[C@H](CC3CCCCC3)NC1=O)O2 | 18.5 | > 100 | 10.9 | 6.5 | 18.2 | Dose-dependent effect
7 | CC(C)C[C@@H]1NC(=O)[C@@H](NC(=O)OC(C)(C)C)CC2=NN=C(CNC(=O)CC[C@@H](C=O)NC1=O)O2 | > 100 | > 100 | > 100 | 19.4 | > 100 | –
8 | CC(C)(C)OC(=O)N[C@H]1CCC2=NN=C(CCCCCNC(=O)CC[C@@H](C=O)NC(=O)[C@H](CC3CCCCC3)NC1=O)O2 | 8.6 | > 100 | > 100 | 51.2 | > 100 | –
